The values that follow come from ChEMBL document CHEMBL1926561, “Neuroprotective efficacy of quinazoline type phosphodiesterase 7 inhibitors in cellular cultures and experimental stroke model” (Eur J Med Chem, 2012).

The target in data set [1] is T1, High affinity 3',5'-cyclic-AMP phosphodiesterase 7A (Homo sapiens, UniProt Q13946). As to the kind of experiment: Inhibition of PDE7A assessed as hydrolysis of [3H]cAMP at 10 uM after 20 mins by scintillation proximity assay. The gist of the method:
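PDE7A1 enzyme (0.02 units) incubated with 5 nCi [³H]cAMP plus inhibitor in kit assay buffer, 20 min at 30 °C. Scintillation binding beads (1 mg) then added to capture [³H]AMP, shaken 1 h at room temperature, settled 30 min, radioactivity counted.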
On the technique in general: Scintillation proximity formats need no separation of bound from free tracer.

The nature of data set [2]: Permeability of the compound after 2.5 hrs by PAMPA-BBB assay. (In general: PAMPA measures passive passage across an artificial lipid membrane.)
In data set [3] the test system is Microglia. Kind of data set: Antiinflammatory activity against rat microglial assessed as inhibition of LPS-induced nitrite production at 30 uM administered 1 hr before LPS challenge measured after 24 hrs by Griess reaction. The class given is functional. A digest of the protocol: (§1)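 Rat microglia shaken off 15-day mixed glial cultures and kept in HAMS/DMEM (1:1) with 10% FBS plus 10 ng/ml GM-CSF; purity >98% by OX42 staining. Cells were pretreated with compound for 1 h, then given LPS for 24 h. Nitrite in the medium was measured by Griess reaction. Means ± SD of three independent experiments.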
(In general: Griess reagent forms a coloured azo dye with nitrite.)

The test system of data set [4] is Cerebral cortex neuron. Kind of data set: Antiinflammatory activity against E18 rat primary cortical neurons assessed as inhibition of […] at 30 uM […] measured after 24 hrs by Griess reaction. The class given is functional, cell-based. The gist of the method:
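Rat E18 cortical neurons, plated on poly-lysine/gelatin and kept in Neurobasal with B-27, used at 7 days in culture. They were exposed for 24 h, with or without inhibitor, to cell-free supernatant from LPS-stimulated primary microglia. Nitrite in the medium was measured by Griess reaction. Means ± SD of three independent experiments.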

Data set [5] relates to Mus musculus. Kind of data set: Neuroprotective effect against middle cerebral artery occlusion-induced focal cerebral ischemia in Swiss mouse stroke model assessed as reduction in infarct volume at 5 mg/kg after 15 mins (reference value: 15.4 +/- 1.1 %). The class given is functional. Details: scale not given: the % may be the effect or the level left.
The subject of data set [6] is Astrocyte. As to the kind of experiment: Antiinflammatory activity against P2 rat astrocytes assessed as inhibition of LPS-induced nitrite production at 30 uM administered 1 hr before LPS challenge measured after 24 hrs by Griess reaction. The class given is functional, cell-based. A digest of the protocol:
(§2)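 Astrocytes from neonatal (P2) rat cortex, grown in HAMS/DMEM (1:1) with 10% FBS, shaken to remove microglia and oligodendrocytes, then expanded. Cells were pretreated with compound for 1 h, then stimulated with LPS for 24 h. Nitrite in the medium was measured by Griess reaction. Means ± SD of three independent experiments.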

Data set [7] addresses T1, High affinity 3',5'-cyclic-AMP phosphodiesterase 7A. As to the kind of experiment: Inhibition of PDE7A assessed as hydrolysis of [3H]cAMP after 20 mins by scintillation proximity assay. A digest of the protocol:
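Purified PDE7A1 (0.02 units) was incubated with 5 nCi [3H]cAMP and inhibitor in kit assay buffer for 20 min at 30 °C. Scintillation beads binding [3H]AMP were added, shaken 1 h at room temperature and left to settle 30 min, then radioactivity was counted. IC50 came from a sigmoidal dose-response fit of radioactivity vs log concentration.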

For data set [8], the system named is Microglia. Kind of data set: Antiinflammatory activity against rat microglial assessed as inhibition of LPS-induced nitrite production at 1 uM administered 1 hr before LPS challenge measured after 24 hrs by Griess reaction. The class given is functional. A digest of the protocol:
as §1

The test system of data set [9] is Astrocyte. As to the kind of experiment: Antiinflammatory activity against P2 rat astrocytes assessed as inhibition of LPS-induced nitrite production at 10 uM administered 1 hr before LPS challenge measured after 24 hrs by Griess reaction. The class given is functional, cell-based. A digest of the protocol: as §2
For data set [10], the system named is Microglia. As to the kind of experiment: Antiinflammatory activity against rat microglial assessed as inhibition of LPS-induced nitrite production at 10 uM administered 1 hr before LPS challenge measured after 24 hrs by Griess reaction. The class given is functional. The gist of the method:
as §1

pIC50: −log10 of the molar value. Calls of active or inactive are those of the source. The calls are words filed in the database; no cut-off is given here.

T1 sequence (Q13946 whole entry): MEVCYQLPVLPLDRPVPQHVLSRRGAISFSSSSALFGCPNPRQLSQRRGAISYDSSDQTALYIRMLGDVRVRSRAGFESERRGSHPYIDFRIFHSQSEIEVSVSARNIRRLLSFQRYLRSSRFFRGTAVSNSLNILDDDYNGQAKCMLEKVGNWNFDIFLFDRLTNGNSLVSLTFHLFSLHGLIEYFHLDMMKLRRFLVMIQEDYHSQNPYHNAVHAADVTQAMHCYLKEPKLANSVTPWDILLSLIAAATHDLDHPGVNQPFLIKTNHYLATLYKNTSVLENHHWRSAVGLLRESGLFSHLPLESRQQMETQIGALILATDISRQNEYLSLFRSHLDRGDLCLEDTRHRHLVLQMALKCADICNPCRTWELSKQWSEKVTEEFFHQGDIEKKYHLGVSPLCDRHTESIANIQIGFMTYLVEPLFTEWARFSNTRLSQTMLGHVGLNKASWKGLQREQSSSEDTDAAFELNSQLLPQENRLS

As usually defined, the inhibition is the change of the read-out against control, counted positive when it falls. With `O=c1[nH]c2ccccc2c(=O)n1-c1ccc(Br)cc1F`, in data set [1], the inhibition was 2.5%. A word on the Papp: it is the rate of passage across a membrane or cell layer, normalised by area and donor concentration. Turning to `CN(C)CCCN1c2ccccc2Sc2ccccc21` [PROMAZINE], the Papp at 2.5 h in data set [2] worked out at 7.7 ×10⁻⁶ cm/s. Regarding `S=c1[nH]c2ccccc2c(=S)n1-c1ccccc1`, the outcome in data set [3], in data set [4] and in data set [6] was Active. In addition, in data set [5], the Activity turned out to be 10.8%. The compound further came in with an apparent permeability (Papp) at 2.5 h in [2] of 23.8 ×10⁻⁶ cm/s. In turn, `CNCCCN1c2ccccc2CCc2ccccc21` [DESIPRAMINE] displayed a Papp at 2.5 h in data set [2] of 15.7 ×10⁻⁶ cm/s. As for `COc1cc2[nH]c(=S)n(CCN3CCCCC3)c(=O)c2cc1OC`, the inhibition in data set [1] came out at 12.7%. Same read-out and setting: the same measure for `O=c1c2cccnc2[nH]c(=S)n1-c1ccccc1`: -3.1%. For orientation: pIC50 means the IC50 on a negative log10 scale, so that one unit is a factor of ten. As for `O=c1c2cccc(Cl)c2[nH]c(=S)n1-c1c(F)cccc1F`, the pIC50 in data set [7] is 5.21. In addition, the result in data set [8] and in data set [9] was Active. Further, the inhibition in data set [1] worked out at 74.9%. In the case of `Cc1cc(Br)c2[nH]c(=S)n(-c3ccccc3)c(=O)c2c1`, in data set [1], the inhibition turned out to be 4%. Same read-out and setting: under `O=c1c2ccccc2[nH]c(=S)n1CCN1CCOCC1` stands 13.2%.

`CCn1cc(C(=O)O)c(=O)c2cc(F)c(N3CCNCC3)nc21` [ENOXACIN] came in with a Papp at 2.5 h in [2] of 1.2 ×10⁻⁶ cm/s. As to `O=c1c2cccc(Cl)c2[nH]c(=S)n1-c1ccccc1Br`, the outcome in [10] and in [9] was Active. Besides, in data set [7], the negative logarithm of the IC50 (pIC50) was 5.74. In addition, in data set [1], the inhibition was 63.4%. `COc1cc2[nH]c(=S)n(-c3cccnc3)c(=O)c2cc1OC`: in data set [1], the inhibition was determined as 19%. Still for that read-out and setting: under `COc1cc2[nH]c(=S)n(-c3ccccc3)c(=O)c2cc1OC` stands 13.2%; under `O=c1c2ccncc2[nH]c(=S)n1-c1ccccc1`, 9.3%.

For the compound `COc1ccc(Cn2c(=O)[nH]c3ncccc3c2=O)cc1`, the inhibition in data set [1] amounted to 8%.

With `O=c1c2ccccc2[nH]c(=S)n1-c1cccnc1`, the inhibition in data set [1] stood at 10%.

Regarding `COc1ccc(CCn2c(=O)[nH]c3ccc(Br)cc3c2=O)cc1`, the inhibition in [1] was -8.3%.

Consider `O=c1c2cccnc2[nH]c(=S)n1-c1cccc(Br)c1`, for which the inhibition in [1] was determined as 12.8%.

On to `O=c1c2ccccc2[nH]c(=S)n1CCN1CCCCC1`, for which the inhibition in data set [1] worked out at 21.2%. Take `COc1ccc(Cn2c(=O)[nH]c3ccccc3c2=O)cc1`: the inhibition in data set [1] was found to be 9.3%. With `O=c1c2ccncc2[nH]c(=S)n1-c1cccnc1`, the inhibition in [1] was 2.7%. The same measure, in the same setting: under `COc1ccc(CCn2c(=O)[nH]c3ccccc3c2=O)cc1` stands -7.2%. `Cn1c(=O)c2c(ncn2C)n(C)c1=O` [CAFFEINE]: the Papp at 2.5 h in data set [2] was 1.7 ×10⁻⁶ cm/s. Take `COc1cc2[nH]c(=S)n(CCN3CCOCC3)c(=O)c2cc1OC`: the inhibition in [1] worked out at 17.9%.

As for `Cc1cccc2c(=O)n(-c3ccccc3Br)c(=S)[nH]c12`, the outcome in data set [3], in data set [4] and in data set [6] was Active. For the same compound, the apparent permeability (Papp) at 2.5 h in [2] was found to be 23.9 ×10⁻⁶ cm/s. For the compound `O=c1c2ccccc2[nH]c(=S)n1-c1ccccc1`, the outcome in data set [3], in [4] and in data set [6] was Active.

`COc1ccc(CCn2c(=O)[nH]c3cnccc3c2=O)cc1`: the inhibition in data set [1] turned out to be 22.1%.
